{"source": "ChEMBL document CHEMBL1151177", "about": "“Antiviral flavonoids from the seeds of Aesculus chinensis” (J Nat Prod, 2004)", "key": {"Influenza A virus": {"tested_on": "Influenza A virus", "experiment": "Antiviral activity against influenza virus type A H1N1 in MDCK cells assessed as inhibition of virus-induced cytopathic effect", "type": "functional, organism-based", "in_short": "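Two-fold serial dilutions were applied to cell monolayers, starting at the maximal noncytotoxic concentration. An equal volume of virus at 100 TCID50/mL was added, with an untreated infected control. Plates were held at 37 °C, humidified, for 2–5 days. CPE was scored 0–4 and expressed as percent of virus control. IC50 (µg/mL), the concentration halving CPE, was read from graphic plots.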"}, "[1]": {"experiment": "Selectivity index, ratio of CC50 for MDCK cells to IC50 for influenza virus type A H1N1", "type": "functional", "in_short": "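SI was computed as CC50/IC50. CC50 came from microscopic morphology scoring (0–4) of monolayers after 2–5 days at 37 °C. IC50 came from CPE scoring of cells infected at 100 TCID50/mL and treated with two-fold dilutions for 2–5 days at 37 °C. Both values were read from graphic plots.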"}}, "data": [{"smiles": "O=c1c(O[C@@H]2O[C@H](CO)[C@@H](O)[C@H](O)[C@H]2O[C@@H]2OC[C@@H](O)[C@H](O)[C@H]2O)c(-c2ccc(O)cc2)oc2cc(O)cc(O)c12", "values": [{"measurement": "CC50", "setting": "Influenza A virus", "value": 46.9, "unit": "µg/mL"}, {"measurement": "IC50", "setting": "Influenza A virus", "value": "> 100", "unit": "µg/mL"}, {"measurement": "Ratio CC50/IC50", "setting": "[1]", "value": "<0.5"}]}, {"smiles": "O=c1c(O[C@@H]2O[C@H](CO[C@@H]3O[C@H](CO)[C@@H](O)[C@H](O)[C@H]3O)[C@@H](O)[C@H](O)[C@H]2O[C@@H]2OC[C@@H](O)[C@H](O)[C@H]2O)c(-c2ccc(O)cc2)oc2cc(O)cc(O)c12", "values": [{"measurement": "CC50", "setting": "Influenza A virus", "value": 107, "unit": "µg/mL"}, {"measurement": "IC50", "setting": "Influenza A virus", "value": "> 100", "unit": "µg/mL"}, {"measurement": "Ratio CC50/IC50", "setting": "[1]", "value": "<1.1"}]}, {"smiles": "O=c1c(O[C@@H]2O[C@H](CO)[C@@H](O)[C@H](O)[C@H]2O[C@@H]2OC[C@@H](O)[C@H](O)[C@H]2O)c(-c2ccc(O)c(O)c2)oc2cc(O)cc(O)c12", "values": [{"measurement": "CC50", "setting": "Influenza A virus", "value": 198, "unit": "µg/mL"}, {"measurement": "IC50", "setting": "Influenza A virus", "value": "> 200", "unit": "µg/mL"}, {"measurement": "Ratio CC50/IC50", "setting": "[1]", "value": "<1"}]}, {"smiles": "O=c1c(O[C@@H]2O[C@H](CO)[C@@H](O)[C@H](O)[C@H]2O[C@@H]2OC[C@@H](O)[C@H](O)[C@H]2O)c(-c2ccc(O)c(O[C@@H]3O[C@H](CO)[C@@H](O)[C@H](O)[C@H]3O)c2)oc2cc(O)cc(O)c12", "values": [{"measurement": "CC50", "setting": "Influenza A virus", "value": "> 322", "unit": "µg/mL"}, {"measurement": "IC50", "setting": "Influenza A virus", "value": "> 500", "unit": "µg/mL"}]}, {"smiles": "C[C@@H]1O[C@@H](Oc2c(-c3ccc(O)cc3)oc3cc(O)cc(O)c3c2=O)[C@H](O)[C@H](O)[C@H]1O[C@@H]1O[C@H](CO)[C@@H](O)[C@H](O)[C@H]1O", "values": [{"measurement": "CC50", "setting": "Influenza A virus", "value": 375, "unit": "µg/mL"}, {"measurement": "IC50", "setting": "Influenza A virus", "value": "> 500", "unit": "µg/mL"}, {"measurement": "Ratio CC50/IC50", "setting": "[1]", "value": "<0.8"}]}, {"smiles": "COc1ccc(-c2oc3cc(O)cc(O)c3c(=O)c2O[C@@H]2O[C@H](CO)[C@@H](O)[C@H](O)[C@H]2O[C@@H]2OC[C@@H](O)[C@H](O)[C@H]2O)cc1O[C@@H]1O[C@H](CO)[C@@H](O)[C@H](O)[C@H]1O", "note": "[AESCUFLAVOSIDE A]", "values": [{"measurement": "CC50", "setting": "Influenza A virus", "value": 322, "unit": "µg/mL"}, {"measurement": "IC50", "setting": "Influenza A virus", "value": "> 500", "unit": "µg/mL"}, {"measurement": "Ratio CC50/IC50", "setting": "[1]", "value": "<0.6"}]}, {"smiles": "C[C@@H]1O[C@@H](OC[C@H]2O[C@@H](Oc3c(-c4ccc(O)c(O[C@@H]5O[C@H](CO)[C@@H](O)[C@H](O)[C@H]5O)c4)oc4cc(O)cc(O)c4c3=O)[C@H](O[C@@H]3OC[C@@H](O)[C@H](O)[C@H]3O)[C@@H](O)[C@@H]2O)[C@H](O)[C@H](O)[C@H]1O", "note": "[AESCUFLAVOSIDE]", "values": [{"measurement": "CC50", "setting": "Influenza A virus", "value": 108, "unit": "µg/mL"}, {"measurement": "IC50", "setting": "Influenza A virus", "value": "> 100", "unit": "µg/mL"}, {"measurement": "Ratio CC50/IC50", "setting": "[1]", "value": "<1.1"}]}, {"smiles": "O=c1c(O[C@@H]2O[C@H](CO)[C@@H](O)[C@H](O)[C@H]2O)c(-c2ccc(O)cc2)oc2cc(O)cc(O)c12", "note": "[ASTRAGALIN]", "values": [{"measurement": "CC50", "setting": "Influenza A virus", "value": 392, "unit": "µg/mL"}, {"measurement": "IC50", "setting": "Influenza A virus", "value": 24.5, "unit": "µg/mL"}, {"measurement": "Ratio CC50/IC50", "setting": "[1]", "value": 16}]}, {"smiles": "O=c1c(O[C@@H]2O[C@H](CO)[C@@H](O)[C@H](O)[C@H]2O)c(-c2ccc(O)c(O)c2)oc2cc(O)cc(O)c12", "note": "[ISOQUERCETIN]", "values": [{"measurement": "CC50", "setting": "Influenza A virus", "value": "> 400", "unit": "µg/mL"}, {"measurement": "IC50", "setting": "Influenza A virus", "value": "> 500", "unit": "µg/mL"}]}, {"smiles": "NC(=O)c1ncn([C@@H]2O[C@H](CO)[C@@H](O)[C@H]2O)n1", "note": "[RIBAVIRIN]", "values": [{"measurement": "CC50", "setting": "Influenza A virus", "value": "> 125", "unit": "µg/mL"}, {"measurement": "IC50", "setting": "Influenza A virus", "value": 62.5, "unit": "µg/mL"}]}, {"smiles": "O=c1c(O[C@@H]2O[C@H](CO)[C@H](O)[C@H](O)[C@H]2O)c(-c2ccc(O)cc2)oc2cc(O)cc(O)c12", "note": "[TRIFOLIN]", "values": [{"measurement": "CC50", "setting": "Influenza A virus", "value": 215, "unit": "µg/mL"}, {"measurement": "IC50", "setting": "Influenza A virus", "value": "> 300", "unit": "µg/mL"}, {"measurement": "Ratio CC50/IC50", "setting": "[1]", "value": "<0.7"}]}]}
